In ChEMBL document CHEMBL1926655, “Electron-donating para-methoxy converts a benzamide-isoquinoline derivative into a highly Sigma-2 receptor selective ligand” (Bioorg Med Chem, 2011):
Active and inactive are the calls of the source. No cut-off for these calls is given here.

What was measured:
Rattus norvegicus = organism: Rattus norvegicus; experiment: Selectivity ratio of Ki for rat sigma 1 receptor to Ki for rat sigma 2 receptor
Summary of the method: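 Ratio of Ki values from rat liver membrane competition binding: σ1 with 10 nM [³H]-(+)-pentazocine, σ2 with 10 nM [³H]-DTG plus 100 nM (+)-pentazocine; 1.5 h at 32°C, filtration and scintillation counting, Ki by Cheng-Prusoff.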

[1] = Displacement of [3H]ditolylguanidine from sigma 2 receptor in rat liver membrane after 1.5 hrs by scintillation counting in presence of sigma 1 blocker (+)-pentazocine; format: cell membranes
Summary of the method: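 Rat liver membranes (~50 μg total protein per reaction) in 50 mM Tris-HCl pH 8.0 with 10 nM [³H]-DTG plus 100 nM cold (+)-pentazocine to mask σ1 sites. […] Filtration on PEI-pretreated GF/B, scintillation counting, one-site competition fit, Ki via Cheng-Prusoff.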

[2] = target: Sigma non-opioid intracellular receptor 1 (Rattus norvegicus, UniProt Q9R0C9); experiment: Displacement of (+)-[3H]pentazocine from sigma 1 receptor in rat liver membrane after 1.5 hrs by scintillation counting; format: cell membranes
Summary of the method: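 Rat liver membranes (~50 μg total protein per reaction) incubated with 10 nM [³H]-(+)-pentazocine and serial dilutions of compound (stocks in DMSO) for 1.5 h at 32°C. […] Filtered through polyethyleneimine-pretreated GF/B filters, bound radioactivity counted by liquid scintillation. One-site competition fit, Ki by Cheng-Prusoff.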

RT-4 = experiment: Displacement of [125I]IAF from sigma 2 receptor in human RT4 cells at 10 uM after 30 mins preincubation by photoaffinity labeling experiment; format: cell-based
Summary of the method: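 Fresh membranes from sonicated RT4 human bladder papilloma cells (200 μg protein per reaction) preincubated with compound in 50 mM Tris pH 7.4, 30 min, 32°C. Then 1 nM [¹²⁵I]-IAF (final 1% ethyl acetate) added for 30 min at 32°C, photoactivated 6 sec with mercury lamp, quenched in SDS/β-mercaptoethanol sample buffer; labeled receptor bands examined.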

Sigma non-opioid intracellular receptor 1, sequence (Q9R0C9 whole entry): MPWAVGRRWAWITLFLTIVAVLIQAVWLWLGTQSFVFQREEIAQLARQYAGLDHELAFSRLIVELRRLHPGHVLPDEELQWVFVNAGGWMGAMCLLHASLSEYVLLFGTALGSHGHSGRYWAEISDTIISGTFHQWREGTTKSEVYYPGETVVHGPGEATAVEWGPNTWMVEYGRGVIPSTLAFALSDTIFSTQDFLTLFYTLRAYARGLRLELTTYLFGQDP

| SMILES | Ratio Ki (Rattus norvegicus) | Ki [1] [µM] | Ki [2] [µM] | Activity (RT-4) |
| --- | --- | --- | --- | --- |
| COc1cc2c(cc1OC)CN(CCCCNC(=O)c1ccccc1)CC2 |  | 5.29 | > 10000 |  |
| COc1ccc(C(=O)NCCCCN2CCc3ccc([N+](=O)[O-])cc3C2)c(OC)c1OC | 385 | 0.0268 | 10.3 |  |
| O=C1c2ccccc2C(=O)N1CCCCN1CCc2ccc([N+](=O)[O-])cc2C1 | 4.12 | 0.0213 | 0.0875 | Active |
| O=C(CCCN1CCC(O)(c2ccc(Cl)cc2)CC1)c1ccc(F)cc1 |  |  |  | Active |
| COc1c(I)ccc(C(=O)NCCCCN2CCc3ccc([N+](=O)[O-])cc3C2)c1O | 86.2 | 0.867 | 74.7 |  |
| COc1cc2c(cc1OC)CN(CCCCNC(=O)c1ccc([N+](=O)[O-])cc1)CC2 | 0.096 | 152 | 14.7 |  |
| COc1cccc(C(=O)NCCCCN2CCc3ccc([N+](=O)[O-])cc3C2)c1OC | 0.61 | 12.9 | 7.87 | inactive |

The next lines start with results.

| Ratio Ki (Rattus norvegicus) | Ki [1] [µM] | Ki [2] [µM] | SMILES | Activity (RT-4) |
| --- | --- | --- | --- | --- |
| 2.8 | 4 | 11.2 | COc1cccc(C(=O)NCCCCN2CCc3ccc([N+](=O)[O-])cc3C2)c1O |  |
|  | > 10000 | 1210 | COc1cc2c(cc1OC)CN(CCCCNC(=O)c1cccc([N+](=O)[O-])c1)CC2 |  |
| 48.4 | 1.4 | 67.8 | COc1cc2c(cc1OC)CN(CCCCNC(=O)c1cccc(OC)c1O)CC2 |  |
